# Screens as filed in PubChem.
# ADAM17 inh: inhibitors of human ADAM17; P78536; recombinant ADAM17, EDANS/DABCYL FRET peptide cleavage; inhibition, % at 6.95 µM; 370,000 tested, 0.83% active;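 active = inhibition above the mean of compounds lying between control limits plus 3 SD, set per campaign, cut at about 8.5% in these data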;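 also: 0% = DMSO-only wells as the low control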
# ADAM10 inh: ADAM10 inhibition, QFRET primary screen | inhibition, % at 7 µM | 370,000 tested, 0.62% active | O14672 | recombinant ADAM10, EDANS/DABCYL FRET peptide cleavage, 3 h;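 active = inhibition above a per-campaign cutoff equal to the mean of compounds falling between control-based bounds plus 3 SD, cut at about 20% in these data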;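 also: 0% = DMSO wells while the 100% control is not disclosed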
# Tb MetRS inh: Trypanosoma brucei MetRS inhibition | purified T. brucei MetRS, ATP depletion, Kinase-Glo luminescence | inhibition, % at 11.9 µM | 360,000 tested, 0.4% active;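 active = inhibition above a per-plate cutoff of the control wells' mean inhibition plus 3 SD, cut at about 5.5% in these data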;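 also: 0% = DMSO wells median and 100% = median of wells with control inhibitor compound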
#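 Material – parasite MetRS enzyme · Medium – HEPES-MgCl2-KCl buffer plus DTT, spermine, BSA, pyrophosphatase · Reagent – ATP, methionine and E. coli bulk tRNA substrates · Times – 15 min enzyme-compound preincubation, 2 h reaction, 10 min detection, 25 °C · Measured by – luminescence of leftover ATP · Evaluation – percent inhibition relative to median high and low control wells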
# PLCb3 inh: blocks human PLC-beta3 enzyme activity | 370,000 tested, 0.18% active | inhibition, % at 12.2 µM | AID 720704 | Purified PLC-beta3, fluorogenic substrate, fluorescence; in the data active = inhibition above about 11%;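 also: 0% = median of compound wells on plate and 100% = full blocker control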
# PLC-gamma1 inh: inhibitors of human phospholipase C gamma1. P19174. 370,000 tested, 0.84% active. purified PLC-gamma1, fluorogenic substrate, fluorescence. AID 720700. inhibition, % at 12.2 µM; in the data active = inhibition above about 9.5%
# Target sequence (P19174 whole entry, looked up): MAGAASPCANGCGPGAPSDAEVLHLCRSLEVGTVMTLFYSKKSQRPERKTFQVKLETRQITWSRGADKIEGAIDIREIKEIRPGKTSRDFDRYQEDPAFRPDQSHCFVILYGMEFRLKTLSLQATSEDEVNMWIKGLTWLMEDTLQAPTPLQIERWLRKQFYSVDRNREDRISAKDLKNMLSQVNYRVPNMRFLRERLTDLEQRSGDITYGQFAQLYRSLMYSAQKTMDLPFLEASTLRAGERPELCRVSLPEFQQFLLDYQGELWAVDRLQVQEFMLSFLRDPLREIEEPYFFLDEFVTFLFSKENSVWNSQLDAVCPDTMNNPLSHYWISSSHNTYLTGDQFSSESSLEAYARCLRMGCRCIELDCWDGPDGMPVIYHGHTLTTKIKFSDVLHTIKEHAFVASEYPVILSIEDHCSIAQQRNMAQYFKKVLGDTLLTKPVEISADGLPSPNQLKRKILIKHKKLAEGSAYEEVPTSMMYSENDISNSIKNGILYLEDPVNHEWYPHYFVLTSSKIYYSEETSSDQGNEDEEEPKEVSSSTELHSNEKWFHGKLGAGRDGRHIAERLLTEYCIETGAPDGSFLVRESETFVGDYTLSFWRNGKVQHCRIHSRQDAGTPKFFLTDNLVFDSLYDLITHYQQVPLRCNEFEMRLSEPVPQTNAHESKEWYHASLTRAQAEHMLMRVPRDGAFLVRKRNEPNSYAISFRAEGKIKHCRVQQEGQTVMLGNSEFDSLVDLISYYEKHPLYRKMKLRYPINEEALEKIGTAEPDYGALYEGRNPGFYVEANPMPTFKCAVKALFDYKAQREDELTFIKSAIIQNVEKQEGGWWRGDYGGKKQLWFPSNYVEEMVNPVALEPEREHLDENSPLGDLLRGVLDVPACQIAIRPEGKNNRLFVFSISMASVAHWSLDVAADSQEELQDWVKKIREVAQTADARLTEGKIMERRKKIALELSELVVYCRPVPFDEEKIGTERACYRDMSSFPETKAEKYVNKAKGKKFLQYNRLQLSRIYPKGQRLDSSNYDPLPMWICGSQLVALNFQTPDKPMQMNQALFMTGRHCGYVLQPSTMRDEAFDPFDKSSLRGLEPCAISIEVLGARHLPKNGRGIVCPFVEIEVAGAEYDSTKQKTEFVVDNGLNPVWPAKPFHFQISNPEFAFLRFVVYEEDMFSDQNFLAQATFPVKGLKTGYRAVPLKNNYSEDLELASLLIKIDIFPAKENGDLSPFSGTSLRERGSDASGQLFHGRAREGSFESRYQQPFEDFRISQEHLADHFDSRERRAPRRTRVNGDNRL
# ADAM10 confirm: human ADAM10 inhibition, confirmation; ADAM10 QFRET peptide cleavage, EDANS fluorescence; inhibition, % at 6.95 µM; shares compounds with ADAM10 inh; 2,100 tested, 1% active;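 active = inhibition above about 20% chosen separately for each screening run, limit read from the data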;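 also: 0% = DMSO wells and 100% = marimastat wells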
# ADAM17 counter: ADAM17 inhibition, counter-screen for ADAM10 exosite hits | inhibition, % at 6.95 µM | 2,100 tested, 0.5% active | shares compounds with ADAM10 inh | ADAM17 QFRET peptide cleavage, EDANS fluorescence;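 active = mean triplicate inhibition above the solvent-only control wells' mean plus 3 SD, cut at about 12% in these data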;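 also: 0% = DMSO wells and 100% = marimastat wells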
# ADAM10 counter: ADAM10 inhibition, counter-screen for ADAM17 exosite hits; inhibition, % at 6.95 µM; shares compounds with ADAM17 inh; 2,900 tested, 47% active; recombinant ADAM10, EDANS/DABCYL FRET peptide cleavage, 3 h;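 active = mean inhibition over the triplicate runs exceeds the activity threshold set in the earlier primary screen, cut at about 20% in these data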;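 also: 0% = DMSO wells and 100% = marimastat wells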
# ADAM17 confirm: human ADAM17 inhibition, confirmation | shares compounds with ADAM17 inh | recombinant ADAM17, EDANS/DABCYL QFRET peptide cleavage | inhibition, % at 6.95 µM | 2,900 tested, 65% active | AID 743257;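 active = mean inhibition across replicates above the hit cutoff set in the primary screen, cut at about 8.5% in these data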;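 also: 0% = DMSO wells and 100% = marimastat wells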
# * marks the source's active call; other numbers are inactive results; . = no result shown. Shown are actives, neighbours in structure and some others; about 2.3% of the full set was active somewhere.
SMILES,ADAM17 inh,ADAM10 inh,Tb MetRS inh,PLCb3 inh,PLC-gamma1 inh,ADAM10 confirm,ADAM17 counter,ADAM10 counter,ADAM17 confirm
CCN(c1ccccc1)S(=O)(=O)c1ccc(C(=O)Nc2cccc(NC(C)=O)c2)cc1,8.9*,22.1*,0.0,1.9,2.5,7.7,1.7,3.0,3.0
Cc1[nH]n(-c2ccccc2)c(=O)c1/C=N/NC(=O)c1ccc(O)cc1O,.,.,0.3,.,.,.,.,.,.
O=C1NC(=O)/C(=C/c2ccc(-c3cc(C(=O)O)ccc3Cl)o2)S1,-4.4,-15.8,1.1,-108.4,-95.0,.,.,.,.
On1nnc2c3ccccc3c3ccccc3c21,-1.0,-17.4,-0.7,-30.5,-24.5,.,.,.,.
Cc1cccc(N2CCN(Cc3nc(-c4cccc(Oc5ccccc5)c4)oc3C)CC2)n1,0.3,1.1,-1.5,-4.3,-4.8,.,.,.,.
O=C(O)c1nn(CCOc2cccc(Br)c2)c(=O)c2ccccc12,11.0*,21.2*,-0.4,-7.4,3.2,1.3,0.2,9.3,5.9
C[C@H]1[C@@H](OC(=O)Nc2ccccc2C(F)(F)F)CC[C@@]23CCCN2C(=O)CCC[C@@H]13,-1.4,3.1,.,4.8,3.6,.,.,.,.
Cc1cc(Cl)ccc1NC(=S)NCc1ccc(Cl)cc1,-2.0,0.7,0.5,1.6,0.4,.,.,.,.
O=S(=O)(Nc1ccc(C(O)(C(F)(F)F)C(F)(F)F)cc1)c1cccc2ccccc12,11.2*,34.3*,0.1,-1.7,-1.6,-0.3,0.2,39.7*,20.8*
CC(C)CC1C(=O)N(Cc2cn(CCC3OCCO3)nn2)CCS(=O)(=O)N1Cc1ccc(-c2ccc(F)cc2)cc1 (configuration not stated),11.1*,25.1*,-0.7,0.7,0.6,7.5,2.5,30.9*,16.7*
CC(OC(=O)c1cccc(S(=O)(=O)Nc2cccc(C(F)(F)F)c2)c1)C(=O)Nc1ccc2c(c1)OCCO2 (configuration not stated),9.2*,28.3*,0.0,1.9,0.4,4.5,1.3,27.5*,14.5*
NC(=O)CC(NC(=O)c1ccc(Br)cc1)c1ccc(N2CCCCCC2)c([N+](=O)[O-])c1 (configuration not stated),11.7*,21.8*,-0.3,6.7,8.3,3.3,1.2,9.7,5.5
Cc1cc(C)n(Cc2ccc(NC(=O)c3ccc(COc4ccccc4Br)cc3)cc2)n1,10.9*,28.9*,-0.5,-6.7,-2.1,9.6,4.0,16.9,12.4*
COc1ccc(OC)c(NC(=O)COC(=O)C2CCC2)c1,1.5,-5.6,-0.3,-5.5,-0.4,.,.,.,.
O=C(CSc1nc2ccccc2s1)NNC(=S)Nc1ccccc1,0.4,-4.2,0.5,-0.5,-3.8,.,.,.,.
O=C(NCCNC(=O)c1cc(OCC(F)(F)F)ccc1OCC(F)(F)F)Nc1cccc(C(F)(F)F)c1,12.2*,37.1*,0.6,-1.2,2.3,1.4,0.3,24.4*,14.2*
CN(C)c1ccc(C(=O)NC2CCCCN(Cc3cccc(Cl)c3)C2=O)cc1 (configuration not stated),1.2,-1.2,.,-6.6,-7.0,.,.,.,.
CC(C)(C)NC(=O)C(c1ccc(-c2ccccc2)cc1)N(C[C@H]1CC[C@@H]([C@@H]2CC[C@H](CO)O2)O1)C(=O)c1ccc(C(C)(C)C)cc1 (some centres not stated),11.6*,20.3*,-0.9,3.0,1.9,3.9,0.7,37.1*,18.7*
CNc1ccc(C=C2C=Cc3ccccc32)cc1,13.1*,41.2*,-0.2,6.5,11.1*,5.6,1.4,46.4*,18.1*
CCCn1nc(C(=O)NCCN2CCOCC2)c2ccccc2c1=O,-1.7,-2.5,-1.8,0.0,4.0,.,.,.,.
COc1ccc(NC(=O)CCOc2cc(C)ccc2C)cc1S(=O)(=O)N1CCCCC1,12.3*,24.2*,0.9,4.7,6.9,1.7,0.7,8.9,9.2*
O=C(Nc1ccc(OC(F)F)cc1)Nc1cccc(C(F)(F)F)c1,10.2*,24.6*,0.3,0.6,2.7,1.7,0.4,31.1*,16.2*
C[C@H]1CN(c2ccccc2)C(=O)[C@@H]1CC(=O)Nc1ccc(Br)cc1,4.7,6.9,0.7,1.2,-1.8,.,.,.,.
COC(=O)[C@]12C[C@H](CC(=O)N3CCN(C(=O)c4ccco4)CC3)C(=O)N(Cc3ccco3)C1=C[C@H](C(C)(C)C)O[C@@H]2C,-1.9,-1.2,.,-0.8,-0.2,.,.,.,.
O=C(Oc1ccc(/C=N/NC(=O)c2ccccc2O)cc1)c1ccccc1,-5.4,5.3,0.2,-19.3,-15.9,.,.,.,.
SMILES,ADAM17 inh,ADAM10 inh,Tb MetRS inh,PLCb3 inh,PLC-gamma1 inh,ADAM10 confirm,ADAM17 counter,ADAM10 counter,ADAM17 confirm
O=C(Nc1ccc2c(c1)OCO2)C1CC(c2ccc(Cl)cc2)=NO1 (configuration not stated),-2.0,0.0,0.3,-0.5,0.8,.,.,.,.
Cn1c(SCc2ccccn2)nnc1-c1cnccn1,-1.9,-3.0,1.3,-2.0,2.8,.,.,.,.
CC(C)C1C(=O)N(Cc2cn(CC3CCCCC3)nn2)CCS(=O)(=O)N1Cc1ccc(-c2ccccc2)cc1 (configuration not stated),11.0*,22.3*,-1.0,4.6,3.8,14.0,3.1,38.4*,15.1*
COC(=O)[C@H](C(C)C)N1Cc2nnn(Cc3ccc(C)cc3)c2-c2ccccc2S1(=O)=O,6.2,15.1,.,1.6,-2.9,.,.,.,.
COc1cccc(CN(Cc2ccccc2F)S(=O)(=O)c2ccc(S(=O)(=O)NCc3ccccc3)cc2)c1,5.7,0.3,-0.2,-3.1,8.4,.,.,.,.
COC(=O)CC#C[C@H](C)[C@@H](NS(C)(=O)=O)C1CCCCC1,-1.6,-4.0,.,3.2,-4.5,.,.,.,.
N#Cc1ccccc1COc1cccc2c1CCCC2O (configuration not stated),0.6,-8.6,-0.4,-6.5,1.6,.,.,.,.
COc1cc(/C=C/C=C2/CC/C(=C/C=C/c3ccc(O)c(OC)c3)C2=O)ccc1O,16.7*,22.1*,0.0,-62.6,-32.9,2.4,1.4,6.3,5.1
Cc1cc(C)c(CSc2ncc(-c3ccc([N+](=O)[O-])cc3)[nH]2)c(C)c1,11.0*,34.4*,-0.4,-55.9,-47.3,12.0,4.0,41.1*,23.3*
